What was measured:
hGPR83 [1] = molecular target: T1, hGPR83 (Homo sapiens, UniProt Q9NYM4); experiment: Displacement of [125I]Tyr-rPEN binding to CHO hGPR83 cell membranes; conditions: Fig. 4D
Method in brief: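 Membranes were prepared from CHO cells expressing untagged hGPR83 by homogenising in ice-cold 20 mM tris-Cl, 250 mM sucrose, 2 mM EGTA, 1 mM MgCl₂ (pH 7.4), then spinning at 27,000g. Membranes (50 μg) were incubated 1 h at 37°C in 50 mM tris-Cl (pH 7.4) plus protease inhibitors with 3 nM [¹²⁵I]Tyr-rPEN and competitor peptide (0 to 10 μM). Samples were filtered on GF/B, washed three times with ice-cold buffer and counted by scintillation.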

hGPR83 [2] = molecular target: T1, hGPR83; experiment: [35S]GTPγS binding in membranes from CHO hGPR83 cells; type: biochemical; conditions: membranes 20 μg; Fig. 4E
Method in brief: (§1)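 Membranes (20 μg) were incubated 1 h at 30°C with peptide (0 to 1 μM final), 2 mM GDP and 0.5 nM [³⁵S]GTPγS. Buffer was 50 mM Hepes, 5 mM MgCl₂, 100 mM NaCl, 1 mM EDTA (pH 7.4) with protease inhibitors. Nonspecific binding was taken with 10 μM cold GTPγS, and basal as GDP without ligand. Samples were filtered on GF/B, washed three times with ice-cold 50 mM tris-Cl and counted by scintillation.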

[3] = [35S]GTPγS binding in membranes from control CHO cells; type: biochemical, Chinese hamster; conditions: membranes 20 μg, CHO alone; Fig. 4E
Method in brief: as §1

Neuro2A cells = Neuro2A cells (Mus musculus, UniProt P30731); experiment: Neurite outgrowth assay; type: cell-based; conditions: 1 μM peptide, 16 to 20 hours at 37°C, protease inhibitor cocktail; Fig. 3A
Method in brief: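 Neuro2A cells were plated on poly-L-lysine, 20,000 per well, in 10% FBS medium. Next day, in serum-free medium, cells got 1 μM peptide or vehicle with protease inhibitors for 16–20 h at 37°C. Sequential 40× images covered ~300–500 cells, with repeats on different days. Blinded scoring: a cell counted positive if its neurite was longer than twice the cell diameter.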

[4] = molecular target: endogenous mouse GPR83 in brain (hypothalamus, hippocampus, PVN) (mouse (endogenous in hypothalamus, hippocampus)) (UniProt P30731); experiment: radioligand binding
[5] = molecular target: mouse hypothalamic membranes (Mus musculus, UniProt P30731); experiment: Displacement of [125I]Tyr-rPEN binding in mouse hypothalamic membranes; conditions: [125I]Tyr-rPEN 3 nM, membranes 30 μg, peptide 0 to 10 μM; Fig. 1C
[6] = intracerebroventricular administration; cited from earlier work

T1 sequence (Q9NYM4 17-423): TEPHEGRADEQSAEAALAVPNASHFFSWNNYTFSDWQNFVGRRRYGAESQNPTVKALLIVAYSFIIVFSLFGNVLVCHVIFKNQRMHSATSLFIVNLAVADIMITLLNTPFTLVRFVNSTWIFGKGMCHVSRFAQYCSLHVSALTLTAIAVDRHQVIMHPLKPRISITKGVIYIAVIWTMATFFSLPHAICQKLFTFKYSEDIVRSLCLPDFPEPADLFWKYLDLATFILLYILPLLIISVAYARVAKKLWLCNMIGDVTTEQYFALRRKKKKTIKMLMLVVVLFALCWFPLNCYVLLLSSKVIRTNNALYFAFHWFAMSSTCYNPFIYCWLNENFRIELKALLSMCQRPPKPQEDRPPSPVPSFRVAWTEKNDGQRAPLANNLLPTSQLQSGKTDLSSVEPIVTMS
Sequence of Neuro2A cells (P30731 18-423): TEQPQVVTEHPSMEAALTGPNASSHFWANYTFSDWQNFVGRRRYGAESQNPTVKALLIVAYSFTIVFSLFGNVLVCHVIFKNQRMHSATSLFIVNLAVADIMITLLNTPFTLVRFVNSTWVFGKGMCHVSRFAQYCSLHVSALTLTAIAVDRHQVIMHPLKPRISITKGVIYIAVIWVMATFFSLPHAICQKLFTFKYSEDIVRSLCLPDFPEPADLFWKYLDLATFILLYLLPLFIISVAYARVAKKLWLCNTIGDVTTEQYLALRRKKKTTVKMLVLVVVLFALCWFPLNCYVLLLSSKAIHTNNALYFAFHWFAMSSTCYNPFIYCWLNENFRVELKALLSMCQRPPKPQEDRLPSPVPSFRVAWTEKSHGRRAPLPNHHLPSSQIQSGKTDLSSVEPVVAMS
Sequence of endogenous mouse GPR83 in brain (hypothalamus, hippocampus, PVN) (mouse (endogenous in hypothalamus, hippocampus)) (P30731 18-423): as above
Sequence of mouse hypothalamic membranes (P30731 18-423): as above

## neuropeptide Y [NPY]
hGPR83 [1]; 10 μM NPY, not significant (one-way ANOVA, P = 0.37)
  displacement of [125I]Tyr-rPEN: ~ 20%
hGPR83 [1]; NPY at concentrations below 1 μM, [125I]Tyr-rPEN 3 nM, membranes 50 μg
  displacement of [125I]Tyr-rPEN: did not displace
hGPR83 [2]
  GTPγS binding: small increase
[3]
  GTPγS binding: small increase

## rSAAS: rat SAAS, proSAAS-derived peptide (ARPVKEPRSLSAASAPLAETSTPLRL; Big SAAS; UniProt Q9QXU9 34-59, looked up)
Neuro2A cells
  number of neurites: significantly increased

## N-terminally tyrosinated, radioiodinated rat PEN (peptide)
[4]
  Kd: 8 nM

## LENPSPQAPA [rlittleLEN]
[5]
  competition for [125I]Tyr-rPEN binding: did not compete for binding

## PEN: proSAAS-derived peptide PEN, species form not stated at this place (AADHDVGSELPPEGVLGALLRV; PEN; UniProt Q9UHG2 221-242, looked up)
[6]
  effect on food intake: did not elicit a significant effect

## bigLEN: proSAAS-derived peptide bigLEN, species form not stated at this place (LETPAPQVPARRLLPP; Big LEN; UniProt Q9UHG2 245-260, looked up)
[6]
  effect on food intake: did not elicit a significant effect

## mbigLEN: mouse bigLEN, proSAAS-derived neuropeptide that activates GPR171 (LENPSPQAPARRLLPP; Big LEN; UniProt Q9QXV0 243-258, looked up)
Neuro2A cells
  number of neurites: significantly increased

From article PMC5147544 (Science signaling, 2016)
